Published values collected from several papers.
Protocols differ between the studies behind these lines.
Read-out: metabolic stability
Host: human

O=c1c2cc(Cl)c(CO)cc2[nH]c(=S)n1Cc1cncnc1  half-life (liver microsomes; 1 µM; pH 7.4): 71.8 min
CC(C)CC(=O)OC[C@H]1O[C@@](C#N)(c2ccc3c(N)ncnn23)[C@H](O)[C@@H]1O  half-life (hepatocytes): < 4.36 min
C#Cc1nc(C(=O)N2CCC(NC(=O)c3cnc(-c4ccccc4)s3)(c3nc4ccccc4n3C)CC2)cs1  half-life (liver microsomes): ~20 min
O=c1[nH]c2ccccc2n1C1CCN(CCCC(c2ccc(F)cc2)c2ccc(F)cc2)CC1  half-life (liver microsomes; 100 ng/mL): 201 min
CC(c1cncnc1)n1c(=S)[nH]c2ccc(Cl)cc2c1=O (stereo not shown)  half-life (liver microsomes; 1 µM; pH 7.4): > 186 min
C[C@]12CC[C@H]3[C@@H](CCC4=CC(=O)CC[C@@]43C)[C@@H]1CC[C@@H]2O  half-life (liver microsomes): 21.7 min
Cc1[nH]c(C)c(S(=O)(=O)Nc2ccc(S(=O)(=O)F)c(Cl)c2)c1C(=O)N1CCC(F)(F)C1  half-life (liver microsomes): 22 min
CC(=O)c1c(C)c2cnc(Nc3ccc(C4CCN(CCS(C)(=O)=O)CC4)cn3)nc2n(C2CCCC2)c1=O  half-life (liver S9): 85.6 min
Cc1[nH]c(C)c(S(=O)(=O)Nc2ccc(S(F)(F)(F)(F)F)cc2)c1C(=O)N1CCC(F)(F)C1  half-life (liver microsomes): 26.3 min
Cc1ncc2n1-c1ccc(Cl)cc1C(c1ccccc1F)=NC2  half-life (hepatocytes): 92.6 min
